Assay outcomes from PubChem.
RGS4 act = RGS4 potentiators or activators, primary screen, cell-based, HEK293 M3R inducible RGS4, calcium flux. AID 463111, 2010. 310,000 compounds, 0.92% hits. carbachol calcium flux Fluo4; hits give low values. B-score at 10 µM;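 active = B-score of the integrated calcium signal more than 4 SD below the library mean, with starting fluorescence not abnormally high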;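 also: negative B-score means reduced calcium response which marks RGS4 activation or potentiation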
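System: HEK293 FlpIn-TREx cells, stable M3R, doxycycline-inducible RGS4. Timing: overnight RGS4 induction, 30 min dye load 37 °C, 20 min compound RT. Also added: carbachol, ECmax concentration. Measured by: Fluo4 fluorescence kinetic imaging of calcium. Evaluation: integrated calcium ratio converted to B score.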
MrgX1 antagonist = antagonists of human MrgX1 receptor, primary screen, HEK293 cells, Fluo-4 calcium flux | 310,000 compounds, 1.3% hits | AID 588676, 2011 | B-score at 10 µM | BAM8-22 antagonism; hits give low values;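 active = calcium-response B-score plate-corrected more than 3 library SD below zero, starting fluorescence within 5 deviations, no agonist response on first addition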;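 also: peak minus trough fluorescence over baseline after final BAM8-22 challenge near maximal dose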
Target sequence (Q96LB2 whole entry, looked up): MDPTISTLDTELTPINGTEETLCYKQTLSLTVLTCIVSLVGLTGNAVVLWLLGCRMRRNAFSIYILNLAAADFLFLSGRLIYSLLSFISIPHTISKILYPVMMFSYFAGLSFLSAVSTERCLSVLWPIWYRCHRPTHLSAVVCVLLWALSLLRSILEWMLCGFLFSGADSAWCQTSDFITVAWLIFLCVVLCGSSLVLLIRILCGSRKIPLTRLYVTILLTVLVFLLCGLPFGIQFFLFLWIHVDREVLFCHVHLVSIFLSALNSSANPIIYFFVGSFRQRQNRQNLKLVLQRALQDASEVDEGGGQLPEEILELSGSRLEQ
MrgX1 agonist = agonists of human MrgX1 receptor, primary screen, HEK293 cells, Fluo-4 calcium flux; Fluo-4 calcium fluorescence, agonist mode; hits give high values; B-score at 10 µM; 310,000 compounds, 0.44% hits; AID 588627, 2011;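 active = calcium response B-score plate-corrected fluorescence ratio at least 3 library SD, with starting fluorescence B-score inside 5 SD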
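Material: MrgX1-expressing HEK293 cells / Dosing: compound as first of three additions / Incubation: overnight seeding, then 1 h dark dye loading / Signal: Fluo-4 NW calcium fluorescence / Evaluation: B-scored fluorescence response ratio / Benchmarks: positive and negative control wells on each plate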
RGS4 inh = RGS4 inhibitors, primary screen, cell-based, HEK293 M3R inducible RGS4, calcium flux. Fluo-4 calcium flux; hits give high values; triggered by carbachol at its EC20. 310,000 compounds, 0.45% hits. Regulator of G-protein signaling 4 (Homo sapiens), P49798. AID 463165, 2010. B-score at 10 µM;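 active = B-score, a plate-corrected calcium signal, over three deviations above library mean, with baseline fluorescence within five deviations of library mean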;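 also: RGS4 expression induced by doxycycline in cells with stable M3 receptor; B-score is computed from the integrated fluorescence ratio over baseline after carbachol; higher B-score means a larger calcium signal and so more RGS4 inhibition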
Target sequence (P49798 whole entry, looked up): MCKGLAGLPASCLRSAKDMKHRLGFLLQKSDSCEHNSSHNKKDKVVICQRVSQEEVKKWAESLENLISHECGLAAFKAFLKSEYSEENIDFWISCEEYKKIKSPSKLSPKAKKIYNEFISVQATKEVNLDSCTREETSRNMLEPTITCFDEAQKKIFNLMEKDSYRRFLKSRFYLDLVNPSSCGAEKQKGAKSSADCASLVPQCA
MrgX1 PAM = positive allosteric modulators of MrgX1, primary screen, HEK293 cells, Fluo-4 calcium flux; B-score at 10 µM; FDSS; hits give high values; AID 588675, 2011; 310,000 compounds, 0.63% hits; Mas-related G-protein coupled receptor member X1 (Homo sapiens), Q96LB2;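 active = plate-corrected calcium response at least 3 library SD above typical, normal starting fluorescence, not activating the receptor alone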;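 also: compound read alongside a low EC10 to EC30 dose of BAM8-22 agonist; peak minus trough fluorescence over baseline measured at the second addition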
RGS4 act valid = reduced carbachol calcium response, RGS4-induced M3R cells, confirmation, RGS4 activator project, cell-based, HEK293 M3R/RGS4 inducible, calcium flux, duplicate. 1,100 compounds, 89% hits. shares compounds with RGS4 act. inhibition, % at 10 µM. AID 602282, 2012. carbachol calcium flux Fluo4;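 active = inhibition above 3 SD of the buffer control wells, cut at about 41% in these data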;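 also: signal is the integrated peak-minus-minimum Fluo4 fluorescence over baseline ratio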
RGS4 act ctr = RGS4 activator counter-screen hit in non-induced cells | shares compounds with RGS4 act | HEK293 M3R non-induced RGS4, Fluo4 calcium flux; after carbachol challenge at its EC90 | inhibition, % at 10 µM | 1,100 compounds, 82% hits | AID 602283;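 active = inhibition exceeding 3 SD of buffer-only control wells, cut at about 26% in these data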;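 also: percent drop in integrated peak-minus-baseline over baseline Fluo4 ratio after carbachol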
A number is an active result. In the library only some 3.5% were active in any assay of this set; here they are far more common.

Screening COc1ccc(NC(=O)c2cc(S(=O)(=O)N3CCOCC3)ccc2N2CCOCC2)cc1 returned RGS4 act inactive, MrgX1 antagonist inactive, MrgX1 agonist inactive, RGS4 inh inactive and MrgX1 PAM inactive.
For Cc1ccc(-c2csc3nnc(SCC(=O)Nc4cccc(C)n4)n23)cc1 the results were RGS4 act inactive, MrgX1 antagonist inactive, MrgX1 agonist inactive, RGS4 inh inactive and MrgX1 PAM inactive.
`COc1ccc(CCNC(=O)c2cccc3c2C(=O)N(C2CCCCC2)C3)cc1OC` gave RGS4 act -8.1, MrgX1 antagonist inactive, MrgX1 agonist inactive, RGS4 inh inactive, MrgX1 PAM inactive, RGS4 act valid 64 and RGS4 act ctr inactive.
Screening O=C(c1ccco1)N(CC1CCCO1)c1nc(-c2ccccc2)cs1 (stereo not given) returned RGS4 act inactive, MrgX1 antagonist inactive, MrgX1 agonist inactive, RGS4 inh inactive and MrgX1 PAM inactive.
`CC1(C)CC(=O)C=C(NCc2ccccc2)C1` gave RGS4 act inactive, MrgX1 antagonist inactive, MrgX1 agonist inactive, RGS4 inh inactive and MrgX1 PAM inactive.
For CCn1c2ccccc2c2cc(/C=N/n3c(-c4cc(C)[nH]n4)n[nH]c3=S)ccc21 the results were RGS4 act -7.75, MrgX1 antagonist inactive, MrgX1 agonist inactive, RGS4 inh inactive, MrgX1 PAM inactive, RGS4 act valid 69.5 and RGS4 act ctr 42.3.
`COc1cc(NC(=O)CCc2nnc3ccc(NCc4ccco4)nn23)cc(OC)c1` gave RGS4 act inactive, MrgX1 antagonist inactive, MrgX1 agonist inactive, RGS4 inh inactive and MrgX1 PAM inactive.
For Cc1ncc(CO)c2c1Oc1nc(-c3ccccc3)nc(SCC(=O)N3CCCCC3)c1C2 the results were RGS4 act -7.8, MrgX1 antagonist inactive, MrgX1 agonist inactive, RGS4 inh inactive, MrgX1 PAM inactive, RGS4 act valid 76 and RGS4 act ctr 40.
COCCCNc1nc(N)c([N+](=O)[O-])c(N2CCCCCC2)n1 was read as RGS4 act inactive, MrgX1 antagonist inactive, MrgX1 agonist inactive, RGS4 inh inactive and MrgX1 PAM inactive.
CCN(CC(=O)NCC1CCCO1)S(=O)(=O)c1ccc(Cl)cc1 (stereo not given) was read as RGS4 act inactive, MrgX1 antagonist inactive, MrgX1 agonist inactive, RGS4 inh inactive and MrgX1 PAM inactive.
Screening O=C(N/C(=C\c1ccc(Br)cc1)C(=O)N1CCCC1)c1ccccc1F returned RGS4 act inactive, MrgX1 antagonist inactive, MrgX1 agonist inactive, RGS4 inh inactive and MrgX1 PAM inactive.
`CC(C)CC1CCCCC1OC(=O)C[N+]1(C)CCCCC1` (stereo not given) gave RGS4 act -11, MrgX1 antagonist inactive, MrgX1 agonist inactive, RGS4 inh inactive, MrgX1 PAM inactive, RGS4 act valid 92 and RGS4 act ctr 87.
Screening CC(C)CNS(=O)(=O)c1ccc(CCC(=O)NC2CCCCC2)cc1 returned RGS4 act inactive, MrgX1 antagonist inactive, MrgX1 agonist inactive, RGS4 inh inactive and MrgX1 PAM inactive.
For CCCCn1c(/N=C/c2ccc(N(C)C)cc2)nc2ccccc21 the results were RGS4 act inactive, MrgX1 antagonist inactive, MrgX1 agonist inactive, RGS4 inh inactive and MrgX1 PAM inactive.
`Cc1cc(C)c(S(=O)(=O)c2ccc(Cl)cc2C)c(Cl)n1` gave RGS4 act inactive, MrgX1 antagonist inactive, MrgX1 agonist inactive, RGS4 inh inactive and MrgX1 PAM inactive.
`COc1cccc(-c2nc3c(c(SCC(=O)N4CCOCC4)n2)Cc2c(CO)cnc(C)c2O3)c1` gave RGS4 act -8.1, MrgX1 antagonist inactive, MrgX1 agonist inactive, RGS4 inh inactive, MrgX1 PAM inactive, RGS4 act valid 40 and RGS4 act ctr 84.
Oc1ccc(-c2nc3ccccc3s2)c(O)c1 was read as RGS4 act -7.9, MrgX1 antagonist inactive, MrgX1 agonist inactive, RGS4 inh inactive, MrgX1 PAM inactive, RGS4 act valid inactive and RGS4 act ctr inactive.
`COC(=O)c1cc2occc2n1Cc1nc(-c2cccc(Cl)c2)oc1C` gave RGS4 act -8.9, MrgX1 antagonist inactive, MrgX1 agonist inactive, RGS4 inh inactive, MrgX1 PAM inactive, RGS4 act valid 94 and RGS4 act ctr 83.
COc1ccc(N(CC(=O)NC2CCCCC2)C(=O)c2ccc(C)s2)cc1OC was read as RGS4 act inactive, MrgX1 antagonist inactive, MrgX1 agonist inactive, RGS4 inh inactive and MrgX1 PAM inactive.
`Cc1nc(Nc2ccc(Cl)cc2Cl)sc1C(=O)Nc1ccccc1` gave RGS4 act inactive, MrgX1 antagonist inactive, MrgX1 agonist inactive, RGS4 inh inactive and MrgX1 PAM inactive.
`CC(C)(C)NC(=O)COC(=O)c1c2c(nc3ccccc13)CCC2` gave RGS4 act -9.6, MrgX1 antagonist inactive, MrgX1 agonist inactive, RGS4 inh inactive, MrgX1 PAM inactive, RGS4 act valid 44 and RGS4 act ctr inactive.
Screening COc1ccc2cc3cc(C(=O)Nc4ccccc4N4CCN(C)CC4)oc3nc2c1 returned RGS4 act -8.9, MrgX1 antagonist inactive, MrgX1 agonist inactive, RGS4 inh inactive, MrgX1 PAM inactive, RGS4 act valid 40 and RGS4 act ctr inactive.
Screening O=C(Cc1csc(-c2ccccc2)n1)NCc1cccs1 returned RGS4 act inactive, MrgX1 antagonist inactive, MrgX1 agonist inactive, RGS4 inh inactive and MrgX1 PAM inactive.
CCOC(=O)c1ncn2c1[C@@H]1CCNC1C(=O)c1cc(OC)ccc1-2 (stereo not given in full) was read as MrgX1 antagonist inactive, MrgX1 agonist inactive and MrgX1 PAM inactive.
`Cc1cc(N2CCCCC2)n2ncc(-c3ccccc3)c2n1` gave RGS4 act -8.1, MrgX1 antagonist inactive, MrgX1 agonist inactive, RGS4 inh inactive, MrgX1 PAM inactive, RGS4 act valid 94 and RGS4 act ctr 87.
O=C(Nc1ccc(S(=O)(=O)N2CCOCC2)cc1)c1cc(-c2cc(Cl)ccc2O)n[nH]1 was read as RGS4 act -8.38, MrgX1 antagonist inactive, MrgX1 agonist inactive, RGS4 inh inactive, MrgX1 PAM inactive, RGS4 act valid 93.0 and RGS4 act ctr 70.8.
`Cc1ccc(N/N=C(/Sc2nnnn2-c2ccccc2)C(=O)c2ccccc2)cc1` gave RGS4 act -16, MrgX1 antagonist inactive, MrgX1 agonist inactive, RGS4 inh inactive, MrgX1 PAM inactive, RGS4 act valid inactive and RGS4 act ctr inactive.
